Results reported in ChEMBL document CHEMBL1145751, “Discovery of (aryloxopropenyl)pyrrolyl hydroxyamides as selective inhibitors of class IIa histone deacetylase homologue HD1-A” (J Med Chem, 2003).
Non-standard residues stand in square brackets, D forms with d. Residues, ends and D or L forms follow the SMILES beside them. ξ: configuration not given here. Aoe(9ξ) = N[C@@H](CCCCCC(=O)C1CO1)C(=O)O; dPip = O=C(O)[C@H]1CCCCN1

Key:
[1] = Inhibitory activity afgainst maize Histone deacetylase 1-A; design: species or system Zea mays
[2] = Inhibitory activity against maize Histone deacetylase 1-B; design: species or system Zea mays
[3] = biological target: T1, Histone deacetylase HD2 (Zea mays, UniProt Q94F81); test: Tested for maize Histone deacetylase 2 inhibitory activity
T1 sequence (Q94F81 whole entry): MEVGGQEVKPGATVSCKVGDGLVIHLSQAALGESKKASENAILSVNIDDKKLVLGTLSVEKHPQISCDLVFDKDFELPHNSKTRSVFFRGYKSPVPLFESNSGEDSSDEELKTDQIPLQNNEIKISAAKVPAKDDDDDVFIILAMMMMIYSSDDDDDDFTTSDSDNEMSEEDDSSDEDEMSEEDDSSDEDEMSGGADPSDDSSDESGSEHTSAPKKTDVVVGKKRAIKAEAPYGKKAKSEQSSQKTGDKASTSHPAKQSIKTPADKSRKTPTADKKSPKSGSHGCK
Procedure, shortened: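 Purified maize HD2 enzyme was incubated with compounds and [³H]-acetate pre-labeled chicken reticulocyte histones (added from a 4 mg/mL stock) for 30 min at 30 °C. The reaction was stopped with HCl/acetate, and released [³H]-acetate was extracted into ethyl acetate. The upper phase was counted by liquid scintillation. IC50 is the mean of at least three separate experiments.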

[4] = Fold selectivity for classIIa HDAC
[5] = biological target: T2, Histone deacetylase 1 (Homo sapiens, UniProt Q13547); test: Inhibition of Histone deacetylase 1 induced acetylated histone in mammalian cells.; type: cell-based
T2 sequence (Q13547 whole entry): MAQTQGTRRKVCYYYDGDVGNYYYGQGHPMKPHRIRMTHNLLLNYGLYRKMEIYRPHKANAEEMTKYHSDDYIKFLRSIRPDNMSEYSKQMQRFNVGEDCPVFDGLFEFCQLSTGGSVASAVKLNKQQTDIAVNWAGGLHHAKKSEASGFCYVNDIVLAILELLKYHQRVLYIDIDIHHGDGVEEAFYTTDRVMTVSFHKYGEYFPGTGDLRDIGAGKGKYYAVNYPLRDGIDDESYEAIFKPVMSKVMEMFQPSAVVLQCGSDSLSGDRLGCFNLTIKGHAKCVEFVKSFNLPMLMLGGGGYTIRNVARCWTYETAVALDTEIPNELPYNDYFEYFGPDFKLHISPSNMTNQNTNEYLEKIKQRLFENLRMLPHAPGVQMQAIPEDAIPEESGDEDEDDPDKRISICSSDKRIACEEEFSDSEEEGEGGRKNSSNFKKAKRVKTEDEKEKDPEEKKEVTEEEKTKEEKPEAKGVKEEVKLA

[6] = (§1) Tested for inhibition of Histone deacetylase 6 induced acetylated tubulin in mammalian cells.; type: cell-based
[7] = Inhibition of Histone deacetylase 4 in mammalian cells; type: cell-based
[8] = biological target: T3, Protein deacetylase HDAC6 (Homo sapiens, UniProt Q9UBN7); test: as §1; type: cell-based
T3 sequence (Q9UBN7 whole entry): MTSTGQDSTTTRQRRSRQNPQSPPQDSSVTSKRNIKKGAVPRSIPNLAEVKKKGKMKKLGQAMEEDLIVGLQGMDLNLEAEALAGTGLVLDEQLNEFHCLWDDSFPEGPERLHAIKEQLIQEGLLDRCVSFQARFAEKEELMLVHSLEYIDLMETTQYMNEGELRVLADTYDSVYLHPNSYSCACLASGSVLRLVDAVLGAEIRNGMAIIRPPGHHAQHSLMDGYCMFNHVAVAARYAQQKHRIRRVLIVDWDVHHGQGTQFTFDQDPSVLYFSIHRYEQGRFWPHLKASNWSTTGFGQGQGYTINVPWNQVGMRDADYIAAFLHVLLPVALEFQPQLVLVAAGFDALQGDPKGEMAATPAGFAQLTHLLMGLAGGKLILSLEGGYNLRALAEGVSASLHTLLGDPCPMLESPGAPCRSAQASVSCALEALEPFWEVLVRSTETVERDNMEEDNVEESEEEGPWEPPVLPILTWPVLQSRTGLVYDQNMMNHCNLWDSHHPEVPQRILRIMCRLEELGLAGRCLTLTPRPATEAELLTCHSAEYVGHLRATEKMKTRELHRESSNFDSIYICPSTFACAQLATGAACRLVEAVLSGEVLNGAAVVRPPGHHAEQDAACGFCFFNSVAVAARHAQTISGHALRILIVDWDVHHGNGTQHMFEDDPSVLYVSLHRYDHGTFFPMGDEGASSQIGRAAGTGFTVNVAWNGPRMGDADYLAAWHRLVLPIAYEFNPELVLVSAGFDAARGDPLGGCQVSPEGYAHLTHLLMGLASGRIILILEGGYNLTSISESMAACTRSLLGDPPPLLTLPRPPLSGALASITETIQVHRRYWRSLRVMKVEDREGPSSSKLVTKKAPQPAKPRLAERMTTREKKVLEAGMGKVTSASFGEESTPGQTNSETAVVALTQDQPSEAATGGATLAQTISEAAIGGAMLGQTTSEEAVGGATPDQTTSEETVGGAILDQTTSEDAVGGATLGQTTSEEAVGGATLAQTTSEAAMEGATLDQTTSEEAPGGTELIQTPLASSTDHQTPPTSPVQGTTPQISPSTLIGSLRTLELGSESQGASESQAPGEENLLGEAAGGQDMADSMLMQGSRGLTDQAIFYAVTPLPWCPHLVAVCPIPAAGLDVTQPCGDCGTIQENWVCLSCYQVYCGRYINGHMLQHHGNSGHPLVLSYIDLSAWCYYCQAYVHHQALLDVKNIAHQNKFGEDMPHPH

[9] = biological target: T2, Histone deacetylase 1; test: Inhibition of Histone deacetylase 1 induced acetylated histone in mammalian cells; type: cell-based
[10] = biological target: Histone deacetylase 4 (Homo sapiens, UniProt P56524); test: Inhibition of Histone deacetylase 4 in mammalian cells.; type: cell-based
Histone deacetylase 4, sequence (P56524 whole entry): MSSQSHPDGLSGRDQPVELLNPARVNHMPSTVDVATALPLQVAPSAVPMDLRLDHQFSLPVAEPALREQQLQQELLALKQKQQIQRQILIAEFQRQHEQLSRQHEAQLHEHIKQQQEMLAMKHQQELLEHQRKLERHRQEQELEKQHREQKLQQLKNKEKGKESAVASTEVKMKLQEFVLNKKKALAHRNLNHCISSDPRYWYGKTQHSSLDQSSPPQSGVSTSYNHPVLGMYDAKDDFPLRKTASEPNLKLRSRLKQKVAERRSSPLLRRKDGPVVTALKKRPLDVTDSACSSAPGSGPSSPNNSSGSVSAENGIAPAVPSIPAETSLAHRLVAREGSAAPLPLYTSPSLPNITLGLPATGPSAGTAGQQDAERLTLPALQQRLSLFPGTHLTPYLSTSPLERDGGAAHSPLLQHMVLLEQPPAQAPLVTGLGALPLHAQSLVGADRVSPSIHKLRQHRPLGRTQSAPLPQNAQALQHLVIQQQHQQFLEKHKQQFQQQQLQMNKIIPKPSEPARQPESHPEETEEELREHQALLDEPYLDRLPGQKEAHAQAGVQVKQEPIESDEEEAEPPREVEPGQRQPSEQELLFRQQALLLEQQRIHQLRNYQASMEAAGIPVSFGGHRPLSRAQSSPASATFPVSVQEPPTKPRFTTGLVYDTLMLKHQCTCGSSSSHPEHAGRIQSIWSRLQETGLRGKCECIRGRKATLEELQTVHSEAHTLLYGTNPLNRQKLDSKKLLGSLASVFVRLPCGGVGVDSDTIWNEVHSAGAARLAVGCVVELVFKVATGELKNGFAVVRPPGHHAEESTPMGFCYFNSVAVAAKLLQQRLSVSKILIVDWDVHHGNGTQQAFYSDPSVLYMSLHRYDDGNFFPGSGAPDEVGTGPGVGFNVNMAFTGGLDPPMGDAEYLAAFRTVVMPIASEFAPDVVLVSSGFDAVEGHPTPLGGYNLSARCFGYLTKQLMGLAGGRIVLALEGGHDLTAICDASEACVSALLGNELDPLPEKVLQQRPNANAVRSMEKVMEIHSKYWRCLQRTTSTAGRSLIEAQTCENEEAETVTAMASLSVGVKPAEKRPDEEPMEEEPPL

IC50 [1] | IC50 [2] | IC50 [3] | Fold selectivity [4] | Compound | other results
18600 nM | 29400 nM | 25200 nM |  | Cn1cc(/C=C/C(=O)c2ccc(Cl)cc2)cc1/C=C/C(=O)NO | 
200 nM | 2500 nM | 7900 nM | 12 | Cc1cccc(C(=O)/C=C/c2cc(/C=C/C(=O)NO)n(C)c2)c1 | 
200 nM | 300 nM | 280 nM |  | Cn1cc(/C=C/C(=O)c2ccccc2)cc1/C=C/C(=O)NO | 
 |  |  |  | C/C=C1\NC(=O)[C@H]2CSSCC/C=C/[C@H](CC(=O)N[C@H](C(C)C)C(=O)N2)OC(=O)[C@H](C(C)C)NC1=O [ROMIDEPSIN] | EC50 [5]: 36000 nM
60 nM | 400 nM | 270 nM | 7 | Cc1ccccc1C(=O)/C=C/c1cc(/C=C/C(=O)NO)n(C)c1 | 
0.8 nM | 0.4 nM |  |  | CC(/C=C/C(=O)NO)=C\[C@@H](C)C(=O)c1ccc(N(C)C)cc1 [TRICHOSTATIN] | EC50 [6]: 8600 nM; IC50 [7]: 38 nM
 |  |  |  | O=C(CCCCC[C@@H]1NC(=O)[C@H]2CCCCN2C(=O)[C@H](Cc2ccccc2)NC(=O)[C@H](Cc2ccccc2)NC1=O)C1CO1 (some centres undefined) [TRAPOXIN A] (cyclo(FF[dPip][Aoe(9ξ)])) | EC50 [8]: 524000 nM; EC50 [9]: 820 nM
400 nM | 31400 nM | 24200 nM | 78 | Cn1cc(/C=C/C(=O)c2cccc(Cl)c2)cc1/C=C/C(=O)NO | 
 |  |  |  | C[C@@H]1NC(=O)[C@H](CCCCCC(=O)C2CO2)NC(=O)[C@H]2CCCN2C(=O)[C@H](C)NC1=O (some centres undefined) | EC50 [8]: 360000 nM; EC50 [5]: 110 nM; IC50 [10]: 0.3 nM
50 nM | 1600 nM | 5200 nM | 32 | Cn1cc(/C=C/C(=O)c2ccccc2Cl)cc1/C=C/C(=O)NO | 
 |  |  |  | C[C@@H]1NC(=O)[C@H](CCCCCC(=O)NO)NC(=O)[C@H]2CCCN2C(=O)[C@H](C)NC1=O | EC50 [8]: 19000 nM; EC50 [5]: 1900 nM; IC50 [10]: 2.7 nM
500 nM | 4800 nM | 10200 nM | 10 | Cc1ccc(C(=O)/C=C/c2cc(/C=C/C(=O)NO)n(C)c2)cc1 | 
